# Laboratory results as given in ChEMBL document CHEMBL3797168 (J Med Chem, 2016).
# Calls of active or inactive are those of the source.
# Legend:
# [1] = molecular target: T1, Adenosine receptor A1 (Homo sapiens) (UniProt P30542); assay: Displacement of [3H]N6-R-phenylisopropyladenosine from human adenosine A1 receptor expressed in CHO cell membranes at 10 uM incubated for 60 mins by liquid scintillation counting analysis
# T1 sequence (whole entry): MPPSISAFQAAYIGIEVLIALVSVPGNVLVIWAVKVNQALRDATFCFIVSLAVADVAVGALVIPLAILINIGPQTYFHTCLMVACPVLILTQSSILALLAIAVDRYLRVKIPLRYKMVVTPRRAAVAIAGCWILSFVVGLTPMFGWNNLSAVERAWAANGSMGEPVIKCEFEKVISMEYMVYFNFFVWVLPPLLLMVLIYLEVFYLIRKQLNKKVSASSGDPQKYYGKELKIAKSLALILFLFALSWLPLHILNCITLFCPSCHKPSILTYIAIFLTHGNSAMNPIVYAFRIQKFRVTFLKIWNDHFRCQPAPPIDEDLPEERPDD
# Adenosine receptor A3 [2] = molecular target: T2, Adenosine receptor A3 (Homo sapiens, UniProt P0DMS8); assay: Displacement of [125I]N6-(4-amino-3-iodobenzyl)adenosine-5'-N-methyl-uronamide from human adenosine A3 receptor expressed in CHO cell membranes incubated for 60 mins by liquid scintillation counting analysis
# T2 sequence (P0DMS8 whole entry): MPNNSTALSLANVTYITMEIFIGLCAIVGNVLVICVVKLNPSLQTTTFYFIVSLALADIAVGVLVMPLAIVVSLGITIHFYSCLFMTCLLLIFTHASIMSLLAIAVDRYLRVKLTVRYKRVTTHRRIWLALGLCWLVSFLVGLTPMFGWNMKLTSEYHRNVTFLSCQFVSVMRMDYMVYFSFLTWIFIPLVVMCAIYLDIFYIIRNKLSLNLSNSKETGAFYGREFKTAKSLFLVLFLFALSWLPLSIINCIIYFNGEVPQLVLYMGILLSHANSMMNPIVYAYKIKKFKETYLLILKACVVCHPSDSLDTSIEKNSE
# [3] = molecular target: Adenosine receptor A2a (Homo sapiens) (UniProt P29274); assay: Displacement of [3H]2-[p-(2-carboxyethyl)phenyl-ethylamino]-5'-N-ethylcarboxamido-adenosine from human adenosine A2A receptor expressed in HEK293 cell membranes at 10 uM incubated for 60 mins by liquid scintillation counting analysis
# [4] = molecular target: Sodium-dependent dopamine transporter (Homo sapiens) (UniProt Q01959); assay: Increase in [3H]methyl (1R,2S,3S)-3-(4-fluorophenyl)-8-methyl-8-azabicyclo[3.2.1]octane-2-carboxylate binding to recombinant human DAT expressed in HEK293 cells at 10 uM by PDSP assay; assay type: cell-based
# Mus musculus [5] = assay: Antineuropathic pain activity in mouse chronic constriction injury model assessed as protection against mechanoallodynia at 3 micromol/kg administered as oral gavage on day 7; assay type: functional, organism-based
# How it was run: (§1)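 Mice underwent sciatic nerve ligation (Bennett method). On day 7, at peak pain, they were dosed by oral gavage at 3 µmol/kg, n=3. Vehicle was 10% DMSO in 0.5% methylcellulose, diluted from a 5 mM DMSO stock. Ipsilateral hind paw withdrawal threshold (g) was followed over time. Experimenters were blinded.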
# Adenosine receptor A3 [6] = molecular target: T3, Adenosine receptor A3 (Mus musculus, UniProt Q61618); assay: Displacement of [125I]N6-(4-amino-3-iodobenzyl)adenosine-5'-Nmethyluronamide from mouse adenosine A3 receptor expressed in HEK293 cell membranes incubated for 60 mins by liquid scintillation counting analysis
# T3 sequence (Q61618 whole entry): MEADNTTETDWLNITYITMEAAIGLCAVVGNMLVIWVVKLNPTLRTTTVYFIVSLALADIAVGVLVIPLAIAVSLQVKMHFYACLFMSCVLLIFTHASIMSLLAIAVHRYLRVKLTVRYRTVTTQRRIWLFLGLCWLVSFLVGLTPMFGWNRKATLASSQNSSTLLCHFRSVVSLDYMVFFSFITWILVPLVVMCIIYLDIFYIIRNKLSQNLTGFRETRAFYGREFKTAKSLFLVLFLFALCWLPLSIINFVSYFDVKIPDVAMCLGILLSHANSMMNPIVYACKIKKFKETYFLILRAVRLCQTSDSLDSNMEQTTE
# Adenosine receptor A3 [7] = molecular target: T2, Adenosine receptor A3; assay: Agonist activity at recombinant human adenosine A3 receptor expressed in CHO cells assessed as inhibition of forskolin-stimulated cAMP accumulation preincubated for 30 mins followed by forsolkin addition measured after 15 mins by immunoassay; assay type: cell-based
# [8] = molecular target: Delta-type opioid receptor (Homo sapiens, UniProt P41143)
# Adenosine receptor A1 = molecular target: T4, Adenosine receptor A1 (Homo sapiens, UniProt P30542); assay: Displacement of [3H]N6-R-phenylisopropyladenosine from human adenosine A1 receptor expressed in CHO cell membranes incubated for 60 mins by liquid scintillation counting analysis
# T4 sequence (P30542 whole entry): T1 sequence (whole entry)
# Adenosine receptor A3 [9] = molecular target: T3, Adenosine receptor A3; assay: Agonist activity at mouse adenosine A3 receptor expressed in HEK293 cell membranes assessed as inhibition of forskolin-stimulated cAMP accumulation preincubated for 30 mins followed by forsolkin addition measured after 15 mins by immunoassay; assay type: functional, cell-based
# Mus musculus [10] = assay: Antineuropathic pain activity in mouse chronic constriction injury model assessed as time duration showing protection against mechanoallodynia at 3 micromol/kg administered as oral gavage on day 7; assay type: functional; how it was run: as §1
# Mus musculus [11] = assay: Antineuropathic pain activity in mouse chronic constriction injury model assessed as protection against mechanoallodynia at 3 micromol/kg administered as oral gavage on day 7 measured at 3 hrs; assay type: functional; how it was run: as §1
# Mus musculus [12] = assay: Antineuropathic pain activity in mouse chronic constriction injury model assessed as protection against mechanoallodynia at 3 micromol/kg administered as oral gavage on day 7 measured at 1 hr; assay type: functional; how it was run: as §1
# Chain of Adenosine receptor A2a (Homo sapiens) (P29274 whole entry): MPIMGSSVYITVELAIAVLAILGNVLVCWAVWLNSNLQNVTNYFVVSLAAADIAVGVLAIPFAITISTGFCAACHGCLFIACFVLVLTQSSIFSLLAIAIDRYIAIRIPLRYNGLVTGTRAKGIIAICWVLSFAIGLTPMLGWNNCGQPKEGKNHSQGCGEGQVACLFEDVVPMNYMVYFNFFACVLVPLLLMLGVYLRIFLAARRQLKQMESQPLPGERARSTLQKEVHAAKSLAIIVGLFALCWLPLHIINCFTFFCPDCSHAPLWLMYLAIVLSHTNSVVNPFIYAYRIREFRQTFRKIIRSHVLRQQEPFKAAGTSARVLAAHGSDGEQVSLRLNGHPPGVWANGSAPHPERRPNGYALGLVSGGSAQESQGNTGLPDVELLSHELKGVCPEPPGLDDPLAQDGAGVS
# Chain of Delta-type opioid receptor (P41143 whole entry): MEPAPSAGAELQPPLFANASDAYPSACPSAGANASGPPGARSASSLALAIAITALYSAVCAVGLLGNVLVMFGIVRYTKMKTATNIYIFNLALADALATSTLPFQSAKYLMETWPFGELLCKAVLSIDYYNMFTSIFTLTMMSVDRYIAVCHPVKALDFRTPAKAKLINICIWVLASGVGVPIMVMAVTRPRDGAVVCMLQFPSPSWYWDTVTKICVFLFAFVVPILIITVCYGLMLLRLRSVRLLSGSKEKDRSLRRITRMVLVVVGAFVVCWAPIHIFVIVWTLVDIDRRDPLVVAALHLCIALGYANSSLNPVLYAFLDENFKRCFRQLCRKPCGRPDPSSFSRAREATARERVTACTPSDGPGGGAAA
# Chain of Sodium-dependent dopamine transporter (Homo sapiens) (Q01959 whole entry): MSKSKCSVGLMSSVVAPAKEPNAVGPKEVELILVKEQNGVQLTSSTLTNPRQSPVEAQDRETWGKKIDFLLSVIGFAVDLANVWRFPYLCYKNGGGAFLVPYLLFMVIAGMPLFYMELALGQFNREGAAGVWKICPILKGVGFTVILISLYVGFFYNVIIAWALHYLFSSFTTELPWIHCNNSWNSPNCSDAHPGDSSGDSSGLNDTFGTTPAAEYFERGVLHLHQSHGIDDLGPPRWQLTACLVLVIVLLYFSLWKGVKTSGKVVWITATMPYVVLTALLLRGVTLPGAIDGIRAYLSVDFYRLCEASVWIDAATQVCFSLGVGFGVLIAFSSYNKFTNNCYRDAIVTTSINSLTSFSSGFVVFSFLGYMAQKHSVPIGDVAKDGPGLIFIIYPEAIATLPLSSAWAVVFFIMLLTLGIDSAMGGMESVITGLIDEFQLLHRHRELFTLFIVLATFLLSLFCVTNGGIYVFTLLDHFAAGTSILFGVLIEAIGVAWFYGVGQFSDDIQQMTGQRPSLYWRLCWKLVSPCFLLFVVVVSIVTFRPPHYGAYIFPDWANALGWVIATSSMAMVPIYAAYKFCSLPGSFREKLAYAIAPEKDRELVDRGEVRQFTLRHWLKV
inhibition [1] [%],Ki (Adenosine receptor A3 [2]) [nM],inhibition [3] [%],SMILES,also measured
17,604,< 10,CNC(=O)[C@@]12C[C@@H]1[C@@H](n1cnc3cnc(NC)nc31)[C@H](O)[C@@H]2O,
14,1480,20,CNC(=O)[C@@]12C[C@@H]1[C@@H](n1cnc3cnc(/C=C(\O)c4cnccn4)nc31)[C@H](O)[C@@H]2O,
15,,34,CNC(=O)[C@@]12C[C@@H]1[C@@H](n1cnc3c(C)nc(C#Cc4ccccc4)nc31)[C@H](O)[C@@H]2O,Activity [4]: 200%; Activity (Mus musculus [5]): Active
< 10,42.2,12,CNC(=O)[C@@]12C[C@@H]1[C@@H](n1cnc3c(C)nc(C#Cc4ccc(Cl)s4)nc31)[C@H](O)[C@@H]2O,Ki (Adenosine receptor A3 [6]): 722 nM; EC50 (Adenosine receptor A3 [7]): 12.5 nM; Ki [8]: 5.8 µM; Activity (Mus musculus [5]): Active
,98.5,14,CNC(=O)[C@@]12C[C@@H]1[C@@H](n1cnc3c(C)nc(C#Cc4ccc(F)c(F)c4)nc31)[C@H](O)[C@@H]2O,Ki (Adenosine receptor A1): 5.43 µM
16,78.5,16,CNC(=O)[C@@]12C[C@@H]1[C@@H](n1cnc3c(/C=C(\O)c4ccccc4)nc(C#Cc4ccccc4)nc31)[C@H](O)[C@@H]2O,Ki (Adenosine receptor A3 [6]): 136 nM; EC50 (Adenosine receptor A3 [9]): 4.86 nM; Activity (Mus musculus [5]): Active
16,,15,CNC(=O)[C@@]12C[C@@H]1[C@@H](n1cnc3c(C)nc(C#Cc4ccc(C(C)(C)C)cc4)nc31)[C@H](O)[C@@H]2O,

# More lines, now with the values behind:
SMILES,inhibition [1] [%],Ki (Adenosine receptor A3 [2]) [nM],inhibition [3] [%],also measured
CNC(=O)[C@@]12C[C@@H]1[C@@H](n1cnc3c(C)nc(C#Cc4cnccn4)nc31)[C@H](O)[C@@H]2O,15,,17,
CNC(=O)[C@@]12C[C@@H]1[C@@H](n1cnc3c(/C=C(\O)c4ccccc4)nc(Cl)nc31)[C@H](O)[C@@H]2O,30,1140,24,
CNC(=O)[C@@]12C[C@@H]1[C@@H](n1cnc3cnc(C#Cc4ccc(F)c(F)c4)nc31)[C@H](O)[C@@H]2O,17,124,12,
CNC(=O)[C@@]12C[C@@H]1[C@@H](n1cnc3c(/C=C(\O)c4ccccc4Cl)nc(C#Cc4ccccc4Cl)nc31)[C@H](O)[C@@H]2O,28,515,21,
CNC(=O)[C@@]12C[C@@H]1[C@@H](n1cnc3c(OC)nc(C#Cc4ccc(Cl)s4)nc31)[C@H](O)[C@@H]2O,,,27,Ki (Adenosine receptor A1): 0.796 µM
CNC(=O)[C@@]12C[C@@H]1[C@@H](n1cnc3c(/C=C(\O)c4ccc(C(C)(C)C)cc4)nc(C#Cc4ccc(C(C)(C)C)cc4)nc31)[C@H](O)[C@@H]2O,24,94.3,19,
CNC(=O)[C@@]12C[C@@H]1[C@@H](n1cnc3cnc(C#Cc4ccc(Cl)s4)nc31)[C@H](O)[C@@H]2O,< 10,60,18,Ki (Adenosine receptor A3 [6]): 396 nM; Time (Mus musculus [10]): 5 h; EC50 (Adenosine receptor A3 [7]): 26.9 nM
CNC(=O)[C@@]12C[C@@H]1[C@@H](n1cnc3c(NCc4cccc(Cl)c4)nc(C#Cc4ccc(F)c(F)c4)nc31)[C@H](O)[C@@H]2O,,,,Activity (Mus musculus [11]): 23.7%; Activity (Mus musculus [12]): 100%
CNC(=O)[C@@]12C[C@@H]1[C@@H](n1cnc3c(NC)nc(C#Cc4ccccc4)nc31)[C@H](O)[C@@H]2O,,,,Activity (Mus musculus [5]): Active
